ASAP1 GAP inh – inhibitors of human ASAP1 ArfGAP activity | inhibition, % at 16.5 µM | Q9ULH1 | actives 0.19% (n = 360,000) | ASAP1-stimulated ARF1 GTP hydrolysis, GDP FP detection | AID 624377; in the data active means inhibition above about 25%
TDP2 inh – blocks human TDP2 phosphodiesterase activity; recombinant TDP2, T5PNP hydrolysis, p-nitrophenol absorbance 415 nm; actives 0.34% (n = 370,000); O95551; inhibition, % at 12.8 µM;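 active means inhibition above the mean of all tested compounds plus 3 SD, set per campaign, cut at about 25% in these data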
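Assay system: recombinant human TDP2 / Reagent: T5PNP substrate at 5 mM, a TopII-DNA adduct mimic / Measured by: epi absorbance from released p-nitrophenol / Evaluation: % inhibition relative to enzyme-containing and enzyme-free wells / Control set: enzyme-free and DMSO wells / Replicates: each compound tested once, singlicate / Schedule: enzyme reaction with compound for 2 h at 37 °C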
MBD2 DNA inh – MBD2-methylated oligo binding inhibition. AID 686964. actives 0.31% (n = 370,000). inhibition, % at 4.4 µM. Q9UBB5. TR-FRET, MBD2 binding to methylated oligonucleotide; in the data active means inhibition above about 13%
UHRF1 binding – blocks human UHRF1 binding to methylated DNA | Q96T88 | UHRF1 binding to methylated oligo, TR-FRET | inhibition, % at 4.4 µM | actives 0.75% (n = 370,000) | AID 687016; in the data active means inhibition above about 21%;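 further: UHRF1 SRA domain binding a hemimethylated CpG hairpin DNA probe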
Target sequence (Q96T88 whole entry, looked up, the tested form may be a part): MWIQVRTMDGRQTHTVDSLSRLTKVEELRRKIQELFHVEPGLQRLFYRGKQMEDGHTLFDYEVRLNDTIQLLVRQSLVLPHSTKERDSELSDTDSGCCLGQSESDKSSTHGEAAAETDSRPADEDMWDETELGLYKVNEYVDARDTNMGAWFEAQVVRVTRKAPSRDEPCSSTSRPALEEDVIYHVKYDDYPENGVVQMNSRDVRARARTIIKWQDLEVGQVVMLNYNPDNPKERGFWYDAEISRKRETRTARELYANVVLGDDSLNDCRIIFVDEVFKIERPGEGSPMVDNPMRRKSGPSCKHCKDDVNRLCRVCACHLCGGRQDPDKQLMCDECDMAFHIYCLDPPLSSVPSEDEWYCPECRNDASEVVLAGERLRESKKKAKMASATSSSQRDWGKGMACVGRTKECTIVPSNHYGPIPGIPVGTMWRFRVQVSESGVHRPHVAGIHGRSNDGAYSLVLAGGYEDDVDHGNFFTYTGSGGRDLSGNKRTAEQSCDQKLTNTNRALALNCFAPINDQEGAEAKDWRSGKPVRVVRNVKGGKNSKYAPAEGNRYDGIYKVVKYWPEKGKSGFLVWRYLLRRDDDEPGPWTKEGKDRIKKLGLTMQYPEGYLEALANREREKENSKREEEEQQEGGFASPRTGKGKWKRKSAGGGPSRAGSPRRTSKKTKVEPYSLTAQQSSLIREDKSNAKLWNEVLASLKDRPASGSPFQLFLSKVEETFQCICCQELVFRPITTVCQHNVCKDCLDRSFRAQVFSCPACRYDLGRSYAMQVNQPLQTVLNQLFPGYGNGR
LEDGF integ inh – blocks HIV-1 LEDGF/p75-dependent DNA integration; actives 0.64% (n = 370,000); TR-FRET IN-LEDGF/p75 DNA integration, Eu/Cy5; inhibition, % at 3.7 µM; AID 743269;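 active means inhibition above the screen-wide mean plus 3 SD, cut at about 13% in these data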;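 further: signal is the Cy5 over europium emission ratio at 671 and 618 nm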
ARFGAP1 inh – rat ARFGAP1 inhibition; Arfgap1-stimulated ARF1 GTP hydrolysis, GDP FP detection; AID 651572; actives 0.26% (n = 360,000); inhibition, % at 16.5 µM; Q62848;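 active means inhibition above a per-plate limit, mean inhibition of low control wells plus 3 SD, cut at about 25% in these data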
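System: truncated rat Arfgap1 GAP domain / Medium: HEPES-based buffer, pH 7.5 / Also added: N-terminally truncated human ARF1-GTP substrate / Incubation: enzyme reaction 120 min at 25 °C after 20 min preincubation / Measured by: FP of antibody-bound GDP Alexa 633 tracer, ex 620/em 688 nm / Replicates: singlicate, each compound tested once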
ARFGAP1 confirm – confirmation of rat ARFGAP1 inhibitors | shares compounds with ARFGAP1 inh | ARFGAP1-stimulated ARF1 GTP hydrolysis, GDP tracer FP | inhibition, % at 16.5 µM | actives 30% (n = 890) | AID 651608;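 active means average inhibition over triplicates above the hit cutoff set in the earlier primary screen, cut at about 25% in these data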
Hits are given with their value; - = inactive; . = no result given; + = active, no number. Rows were chosen to be rich in hits. Some 2% of all compounds tested hit in one or more screens of this group.

SMILES | ASAP1 GAP inh | TDP2 inh | MBD2 DNA inh | UHRF1 binding | LEDGF integ inh | ARFGAP1 inh | ARFGAP1 confirm
Cc1cccc(-c2cccc3c4c([nH]c23)[C@@H]2C[C@H](N(C)C(=S)NCCc3ccccc3)[C@H]([C@H](C)O)CN2CC4)c1 | . | - | - | - | - | . | .
C=CCNC(=O)c1cccc2c1C(=O)c1ccc(N3CCCC3)cc1S2(=O)=O | - | - | - | - | - | - | .
COc1ccc(NC(=O)c2cc(-c3ccccc3O)n[nH]2)cc1Cl | - | - | - | - | - | 27 | -
COc1ccc(-n2nc(C)cc2Nc2ccccc2C(=O)O)cc1 | - | - | - | - | - | 25 | -
CCc1ccc(N2C(=O)C[C@@](C#N)(C(=O)OC)[C@H]2c2ccccc2)cc1 | . | - | - | - | - | . | .
COc1ccccc1NC(=O)Cc1csc(NC(=S)Nc2ccc(C)cc2)n1 | - | - | - | - | - | 27 | -
O=[N+]([O-])c1cc(C(F)(F)F)cc([N+](=O)[O-])c1Sc1n[nH]c(C(F)(F)F)n1 | - | - | - | - | - | 29 | -
Cc1ccccc1Cn1cc(COC(=O)N2CCOCC2)nn1 | . | - | - | - | - | . | .
CC(=O)Nc1ccc(C)c([N+](=O)[O-])c1 | - | - | - | - | - | - | .
CCN(CC)CCNC(=O)c1cc2c(-c3ccc(Cl)cc3)nn(C)c2s1 | - | - | - | - | - | - | .
COC(=O)[C@]12C[C@H](CC(=O)N3CCC(c4ccccc4)CC3)C(=O)N(Cc3ccc(Cl)cc3Cl)C1=C[C@H](C1CCCC1)O[C@@H]2C | . | - | - | - | - | . | .
O=C(NCc1ccco1)c1ccc(NC(=O)C2COc3ccccc3O2)cc1 (centres undefined) | - | - | - | - | - | 29 | -
Cc1ccc(-n2c(C)cc(-c3csc(N)n3)c2C)cc1 | - | - | - | - | - | - | .
Cc1cc(Cl)ccc1OCCCC(=O)NCCCn1ccnc1 | - | - | - | - | - | - | .
CN(C)c1cccc(/C=C2\CC3(OC(=O)c4ccccc4)CCCN2C3)c1 (centres undefined) | . | - | - | - | - | . | .
Oc1ccc(C=NNc2nc3ccccc3s2)c(O)c1 | - | - | - | - | - | 30 | -
CCCOC(=O)c1ccc(Oc2cn[nH]c2-c2ccc(OC)cc2O)cc1 | - | - | - | - | - | 30 | -
COc1ccc(Cl)c(-c2cc(C(=O)Nc3ccccc3)[nH]n2)c1 | - | - | - | - | - | 25 | -
CCCc1cc(=O)[nH]c(SCC(=O)N2CCN(S(=O)(=O)c3ccc4ccccc4c3)CC2)n1 | - | - | - | - | - | 25 | -
Cc1ccccc1NC(=O)Cc1nc(COC(=O)c2cc([N+](=O)[O-])ccc2N)cs1 | - | - | - | - | - | 29 | -
CCCCCCCCCOC(=O)C(CC(=O)O)N1CCOCC1 (centres undefined) | - | - | - | - | - | - | .
O=C(CSc1nnc(-c2ccccc2F)n1-c1ccccc1)c1ccc2ccccc2c1 | . | - | - | - | - | . | .
CCCC[C@H](C(=O)N(CC)c1ccccc1)[C@@H](O)c1ccc(C(C)=O)cc1 | . | - | - | - | - | . | .
Cc1cc(C(=O)Nc2ccc(F)cc2)n(-c2ccccc2)n1 | . | - | - | - | - | . | .
COc1ccc(Cn2ccc3ccc(-c4ccc5ccn(C(=O)C6CCCCC6)c5c4)cc32)cc1 | . | - | - | - | - | . | .
SMILES | ASAP1 GAP inh | TDP2 inh | MBD2 DNA inh | UHRF1 binding | LEDGF integ inh | ARFGAP1 inh | ARFGAP1 confirm
CCCn1c(CNC(=O)c2ccccc2)nc2ccccc21 | - | - | - | - | - | - | .
COc1ccc([C@H]2C[C@@H](n3cc(COC(=O)c4ccccc4)nn3)[C@H](O)CN2C(=O)C2CCCCC2)cc1 | - | - | - | - | - | 26 | -
COc1ccc(OC)c(C2C(C(=O)Nc3nc4ccccc4s3)=C(C)NC3=C2C(=O)CCC3)c1 (centres undefined) | - | - | - | - | - | 25 | -
O=C(Nc1ccc(F)cc1)Nc1c(-c2ccc(C(F)(F)F)cc2)nc2ncccn12 | . | - | - | - | - | . | .
O=C(Nc1ccc2nn(-c3ccccc3)nc2c1)c1ccc2c(c1)OCO2 | - | - | - | - | - | 26 | 28
COc1ccc(/C=C/c2nc(N)nc(-c3ccccc3O)n2)cc1OC | - | - | - | - | - | 30 | 38
O=C(N/N=C/c1ccccc1)c1[nH]ncc1Br | - | - | - | - | - | 28 | -
CCOC(=O)CNC(=O)c1c(C)nn(C)c1Cl | - | - | - | - | - | 25 | -
C#CCNC(=O)C[C@@H]1C(=O)N(CCc2ccc(Cl)cc2)/C2=C/CCCCC[C@@]21C(=O)OCC | . | - | - | - | - | . | .
COc1ccc(C2=NO[C@@H]3C(=O)N(c4ccc5c(c4)OCCO5)C(=O)[C@H]23)cc1OC | - | - | - | - | - | - | .
CCCC[C@H]1C2CC(OC(=O)Nc3ccccc3Cl)C(C2)[C@H]2CCCCN21 (some centres undefined) | . | - | - | - | - | . | .
O=C1Cc2ccccc2C(=O)N1 | 36 | 73 | - | - | 25 | 26 | 28
CCN(CC)c1c2c(nc3ncnn13)CCCC2 | . | - | - | - | - | . | .
Cc1ccc(-c2csc(C3=C(O)CN(NC(=O)c4ccc([N+](=O)[O-])cc4)C3=N)n2)cc1 | - | - | - | - | - | 28 | 31
Cc1ccc(S(=O)(=O)N(Cc2ccccc2F)C(=O)N2CCN(C)CC2)cc1 | - | - | - | - | - | 29 | -
C[C@H]1[C@@H](c2ccccc2)OC(O)([C@H](Cc2ccccc2)NC(=O)OC(C)(C)C)CN1C (some centres undefined) | . | - | - | - | - | . | .
CCCN(CCC)CCNC(=O)c1cc2c(-c3ccc(Cl)cc3)nn(C)c2s1 | - | - | - | - | - | 28 | -
CC(=O)N(c1ccccc1)c1nc(/C=C/C(=O)O)cs1 | - | - | - | - | - | - | .
CC(=O)Nc1ccc2c(O)cc(S(=O)(=O)O)cc2c1 | - | - | - | - | - | - | .
Cc1ccnc(Nc2ccc(CCO)cc2)n1 | - | - | - | - | - | 27 | -
C/C(N)=C(/C#N)C(=O)CSc1nncn1-c1ccccc1 | - | - | - | - | - | 28 | -
CCOc1ccc(Cl)cc1-c1cc(C(=O)Nc2ccc(OC)cc2OC)[nH]n1 | - | - | - | - | - | 60 | 121

High-throughput results deposited in PubChem BioAssay by The Scripps Research Institute Molecular Screening Center.
